Data set [1] is filed under the species Rattus norvegicus. Nature of the data set: Hill coefficient for affinity to M1 muscarinic receptor of rat cerebral cortex.
The species named for data set [2] is Rattus norvegicus. In words: Hill coefficient for affinity to M2 muscarinic receptor of rat cerebral cortex.
For data set [3], the species on record is Rattus norvegicus. In words: Hill coefficient for affinity to M3 muscarinic receptor of rat cerebral cortex.
For data set [4], the species on record is Cavia porcellus. In words: In vitro potency against muscarinic preparation from guinea pig atria. Type of data set: functional. Summed up:
(§1)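 Isolated tissues: guinea pig atria, ileum and trachea, and rat jejunum and bladder. Agonist concentration–response curves were run, with potency expressed as −log EC50. Values are means ± SEM of six to nine experiments.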

For data set [5], the species on record is Cavia porcellus. Nature of the data set: In vitro potency against muscarinic preparation from guinea pig ileum. Type of data set: functional. An outline of the steps:
as §1

Data set [6] is filed under the species Rattus norvegicus. In words: In vitro potency against muscarinic preparation from rat bladder. Format: functional. Summed up: as §1
For data set [7], the species on record is Cavia porcellus. In words: In vitro potency against muscarinic preparation from guinea pig trachea. Type of data set: functional. An outline of the steps: as §1
The species entered for data set [8] is Rattus norvegicus. Nature of the data set: In vitro potency against muscarinic preparation from rat jejunum. Type of data set: functional. An outline of the steps:
as §1

The species named for data set [9] is Rattus norvegicus. In words: In vitro potency against muscarinic preparation from rat jejunum. Type of data set: functional. Summed up:
as §1

The species entered for data set [10] is Cavia porcellus. In words: In vitro potency against muscarinic preparation from guinea pig ileum. Format: functional. An outline of the steps:
as §1

The species entered for data set [11] is Cavia porcellus. Nature of the data set: In vitro potency against muscarinic preparation from guinea pig trachea. Type of data set: functional. An outline of the steps: as §1
For data set [12], the species on record is Cavia porcellus. Nature of the data set: In vitro potency against muscarinic preparation from guinea pig atria. Format: functional. An outline of the steps: as §1
Data set [13] concerns the target T1, Muscarinic acetylcholine receptor M1 (Rattus norvegicus) (UniProt P08482).
T1 sequence (whole entry): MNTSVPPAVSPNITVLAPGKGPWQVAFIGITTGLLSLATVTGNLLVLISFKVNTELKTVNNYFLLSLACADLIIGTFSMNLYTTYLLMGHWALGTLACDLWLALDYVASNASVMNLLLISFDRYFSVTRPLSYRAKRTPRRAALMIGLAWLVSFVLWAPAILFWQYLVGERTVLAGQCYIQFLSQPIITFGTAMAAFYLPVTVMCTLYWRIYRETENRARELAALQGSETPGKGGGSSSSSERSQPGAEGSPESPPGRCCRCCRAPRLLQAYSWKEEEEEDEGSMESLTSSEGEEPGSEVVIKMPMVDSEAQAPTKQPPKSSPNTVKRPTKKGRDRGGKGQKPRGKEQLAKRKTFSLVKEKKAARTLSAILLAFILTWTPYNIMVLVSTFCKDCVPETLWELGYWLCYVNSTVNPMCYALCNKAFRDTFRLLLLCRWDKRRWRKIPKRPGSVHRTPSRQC
The settings on record: Cerebral cortex.

For data set [14], the target named is T1, Muscarinic acetylcholine receptor M1 (Rattus norvegicus). The note with it: Cerebral cortex. This is another data set of the same source.

For orientation: EC50 means the concentration that produces a half-maximal response. Read a high EC50 as a less potent agent. Regarding `C[C@H]1O[C@@H](C[N+](C)(C)C)CC1=O.[I-]`, the nH in data set [1] is recorded as 1; in data set [2], 0.6; in data set [3], 1. Moreover, the EC50 is 0.501 µM in data set [4], 0.302 µM in data set [5], 3.55 µM in [6] and 0.49 µM in data set [7].

For `C[C@@H]1O[C@@H](C[N+](C)(C)C)CC1=O.[I-]`, the nH is given as 0.74 in data set [1], 0.58 in [2] and 0.92 in data set [3]. Moreover, the EC50 in data set [8] is 0.0204 µM; in [4], 0.00513 µM; in [5], 0.00347 µM; in data set [6], 0.105 µM.

With `C[C@H]1O[C@H](C[N+](C)(C)C)CC1=O.[I-]`, the nH in data set [1] turned out to be 0.89; in data set [2], 0.63; in data set [3], 0.9. Further, the EC50 in [8] is 0.661 µM; in data set [4], 0.229 µM; in [5] it was 0.148 µM; in data set [6] it was 2 µM.

With `C[C@@H]1O[C@H](C[N+](C)(C)C)CC1=O.[I-]`, the nH in [1] is 0.79; in data set [2], 0.58; in [3], 0.78. Besides, the EC50 in [9] was 0.00741 µM; in data set [10], 0.000794 µM; in data set [11] it was 0.00112 µM; in [12] it was 0.0012 µM.

Turning to `C[C@H]1O[C@@H](C[N+](C)(C)C)C[C@@H]1O`, the EC50 in data set [4] is 6.76 µM; in [5] it was 2.4 µM. Moreover, the nH in [13] turned out to be 0.76.

Regarding `C[C@@H]1O[C@H](C[N+](C)(C)C)C[C@H]1O`, the EC50 was 0.0204 µM in [4] and 0.00741 µM in data set [5]. The molecule further came in with a nH in data set [14] of 1.
